Data reported in ChEMBL document CHEMBL1139934, “Synthesis and biological activity of imidazopyridine anticoccidial agents: part I” (Eur J Med Chem, 2007).

Tests used:
Eimeria tenella [1] = test: Anticococcidal activity against Eimeria tenella in Chick assessed as reduction in oocyte at 25 ppm relative to control; format: functional; design: scale not given: the % may be the effect or the level left
In short: (§1)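 Expanded Mini-Assay Coccidiosis (ExMAC) in chickens infected with E. tenella, E. acervulina, E. mitis and E. maxima. Compound given in the feed at the stated ppm. Efficacy for each species is scored 0 to 4 from the percent oocyst reduction relative to an untreated control. Where a compound was tested more than once, all values are reported.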

[2] = target: cGMP-dependent protein kinase (Eimeria tenella, UniProt Q8MMZ8); test: Inhibition of Eimeria tenella cGMP-dependent protein kinase by Ten_K assay
Sequence of cGMP-dependent protein kinase (Q8MMZ8 whole entry): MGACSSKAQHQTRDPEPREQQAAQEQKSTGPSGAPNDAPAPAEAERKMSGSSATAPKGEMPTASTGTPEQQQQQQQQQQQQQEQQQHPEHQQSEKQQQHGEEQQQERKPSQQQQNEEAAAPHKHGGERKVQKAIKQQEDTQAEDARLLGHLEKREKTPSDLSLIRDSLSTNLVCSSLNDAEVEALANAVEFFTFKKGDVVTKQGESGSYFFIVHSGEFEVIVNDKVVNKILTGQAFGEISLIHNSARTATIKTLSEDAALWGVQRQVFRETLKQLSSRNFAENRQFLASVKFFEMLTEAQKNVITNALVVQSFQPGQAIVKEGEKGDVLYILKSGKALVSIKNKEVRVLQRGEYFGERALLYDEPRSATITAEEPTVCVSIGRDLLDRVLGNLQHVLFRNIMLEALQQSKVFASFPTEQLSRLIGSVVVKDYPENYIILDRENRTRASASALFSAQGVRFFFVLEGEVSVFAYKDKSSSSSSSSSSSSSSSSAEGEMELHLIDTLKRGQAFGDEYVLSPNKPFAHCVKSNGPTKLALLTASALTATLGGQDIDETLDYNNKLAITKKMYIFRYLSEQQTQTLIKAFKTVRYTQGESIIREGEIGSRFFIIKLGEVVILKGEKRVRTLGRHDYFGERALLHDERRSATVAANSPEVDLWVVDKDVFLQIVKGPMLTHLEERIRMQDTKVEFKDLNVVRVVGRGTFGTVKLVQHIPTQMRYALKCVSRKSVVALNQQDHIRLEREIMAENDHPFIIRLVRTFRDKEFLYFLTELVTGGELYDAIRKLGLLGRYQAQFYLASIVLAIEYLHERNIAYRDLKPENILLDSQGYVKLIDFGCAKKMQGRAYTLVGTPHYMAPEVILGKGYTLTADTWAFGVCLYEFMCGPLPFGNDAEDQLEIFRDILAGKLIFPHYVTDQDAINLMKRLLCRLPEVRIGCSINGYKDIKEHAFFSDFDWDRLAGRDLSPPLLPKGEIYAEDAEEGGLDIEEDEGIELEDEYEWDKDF
In short: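 Ten_K (Tenella Kinase) assay measuring inhibition of E. tenella PKG enzyme activity. Result expressed as the concentration giving 50% inhibition (IC50, nM). Where a compound was tested more than once, all values are reported.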

Eimeria tenella [3] = test: Anticococcidal activity against Eimeria tenella in Chick assessed as reduction in oocyte at 12.5 ppm relative to control; format: functional; design: scale not given: the % may be the effect or the level left; in short: as §1
Eimeria tenella [4] = test: Anticococcidal activity against Eimeria tenella in Chick assessed as reduction in oocyte at 6.25 ppm relative to control; format: functional; design: scale not given: the % may be the effect or the level left; in short: as §1
Eimeria acervulina [5] = test: Anticococcidal activity against Eimeria acervulina in Chick assessed as reduction in oocyte at 25 ppm relative to control; format: functional; design: scale not given: the % may be the effect or the level left; in short: as §1
Eimeria acervulina [6] = test: Anticococcidal activity against Eimeria acervulina in Chick assessed as reduction in oocyte at 12.5 ppm relative to control; format: functional; design: scale not given: the % may be the effect or the level left; in short: as §1
Eimeria acervulina [7] = test: Anticococcidal activity against Eimeria acervulina in Chick assessed as reduction in oocyte at 6.25 ppm relative to control; format: functional; design: scale not given: the % may be the effect or the level left; in short: as §1
Eimeria mitis [8] = test: Anticococcidal activity against Eimeria mitis in Chick assessed as reduction in oocyte at 25 ppm relative to control; format: functional; design: scale not given: the % may be the effect or the level left; in short: as §1
Eimeria mitis [9] = test: Anticococcidal activity against Eimeria mitis in Chick assessed as reduction in oocyte at 12.5 ppm relative to control; format: functional; design: scale not given: the % may be the effect or the level left; in short: as §1
Eimeria mitis [10] = test: Anticococcidal activity against Eimeria mitis in Chick assessed as reduction in oocyte at 6.25 ppm relative to control; format: functional; design: scale not given: the % may be the effect or the level left; in short: as §1
Eimeria maxima [11] = test: Anticococcidal activity against Eimeria maxima in Chick assessed as reduction in oocyte at 25 ppm relative to control; format: functional; design: scale not given: the % may be the effect or the level left; in short: as §1
Eimeria maxima [12] = test: Anticococcidal activity against Eimeria maxima in Chick assessed as reduction in oocyte at 12.5 ppm relative to control; format: functional; design: scale not given: the % may be the effect or the level left; in short: as §1

SMILES	Activity (Eimeria tenella [1]) [%]	IC50 [2] [nM]	Activity (Eimeria tenella [3]) [%]	Activity (Eimeria tenella [4]) [%]	Activity (Eimeria acervulina [5]) [%]	Activity (Eimeria acervulina [6]) [%]	Activity (Eimeria acervulina [7]) [%]	Activity (Eimeria mitis [8]) [%]	Activity (Eimeria mitis [9]) [%]	Activity (Eimeria mitis [10]) [%]	Activity (Eimeria maxima [11]) [%]	Activity (Eimeria maxima [12]) [%]
Cc1cc(-c2nc3cc(CN(C)C)ccn3c2-c2ccnc(N)n2)ccc1F	80	0.23	80	80	80	80	80	80	80	80		
CCCCCNc1nccc(-c2c(-c3ccc(F)cc3)nc3cc(CN(C)C)ccn23)n1	<50	0.1			80			50			80	
CN(C)Cc1ccn2c(-c3ccnc(NCc4cccc(F)c4F)n3)c(-c3ccc(F)cc3)nc2c1	<50	0.12			<50			<50			<50	
COCCCNc1nccc(-c2c(-c3ccc(F)cc3)nc3cc(CN(C)C)ccn23)n1	80	0.25			80			<50			50	
CN(C)Cc1ccn2c(-c3ccnc(NCc4cc(F)ccc4F)n3)c(-c3ccc(F)cc3)nc2c1	<50	0.026			<50			<50			80	
CN(C)Cc1ccn2c(-c3ccnc(Nc4ccccn4)n3)c(-c3ccc(F)cc3)nc2c1	80	0.4	80		<50	<50		80	80		80	50
CCCCCCNc1nccc(-c2c(-c3ccc(F)cc3)nc3cc(CN(C)C)ccn23)n1	80	0.13			<50			<50			<50	
CN(C)Cc1ccn2c(-c3ccnc(NCc4cc(F)cc(F)c4)n3)c(-c3ccc(F)cc3)nc2c1	80	0.11	<50		80	<50		<50	<50		80	<50
CN(C)Cc1ccn2c(-c3ccnc(NCc4ccc(Cl)cc4)n3)c(-c3ccc(F)cc3)nc2c1	<50	0.24			<50			<50			<50	
CN(C)Cc1ccn2c(-c3ccnc(NCc4ccc(F)c(F)c4)n3)c(-c3ccc(F)cc3)nc2c1	<50	0.06			<50			<50			<50	
CN(C)Cc1ccn2c(-c3ccnc(NC(=O)NC(C)(C)C)n3)c(-c3ccc(F)cc3)nc2c1		4.39	80			80			80			80
CN(C)Cc1ccn2c(-c3ccnc(NS(=O)(=O)c4ccccc4)n3)c(-c3ccc(F)cc3)nc2c1	<50	0.25			<50			<50			<50	
Cc1cccc(CNc2nccc(-c3c(-c4ccc(F)cc4)nc4cc(CN(C)C)ccn34)n2)c1	80	0.083			<50			<50			<50	
CN(C)Cc1ccn2c(-c3ccnc(N)n3)c(-c3ccc(Cl)cc3)nc2c1	80	0.41	<50		50	<50		50	<50			
CN(C)Cc1ccn2c(-c3ccnc(NCc4cccc(Cl)c4)n3)c(-c3ccc(F)cc3)nc2c1	<50	0.18			<50			<50			80	
CN(C)Cc1ccn2c(-c3nc(N)ncc3Br)c(-c3ccc(F)cc3)nc2c1	50	5.8			<50			<50			50	
CN(C)Cc1ccn2c(-c3ccnc(N)n3)c(-c3ccc(F)cc3F)nc2c1	80	0.1	100	80	100	100	100	80	80	50		
CN(C)Cc1ccn2c(-c3ccnc(NCc4ccc(F)cc4F)n3)c(-c3ccc(F)cc3)nc2c1	<50	0.15			<50			<50			80	
CN(C)Cc1ccn2c(-c3nc(N)ncc3C#N)c(-c3ccc(F)cc3)nc2c1	<50	1.6			<50			<50			<50	
CN(C)Cc1ccn2c(-c3ccnc(N)n3)c(-c3ccc(F)c(Br)c3)nc2c1	80	0.16			80			<50			80	
Cc1ccc(CNc2nccc(-c3c(-c4ccc(F)cc4)nc4cc(CN(C)C)ccn34)n2)cc1	<50	0.121			50			<50			80	
Cc1ccccc1CNc1nccc(-c2c(-c3ccc(F)cc3)nc3cc(CN(C)C)ccn23)n1	<50	0.08			<50			<50			50	
CN(C)Cc1ccn2c(-c3ccnc(NCc4ccccc4Cl)n3)c(-c3ccc(F)cc3)nc2c1	50	0.056			<50			<50			80	
CN(C)Cc1ccn2c(-c3ccnc(NCc4ccc(F)cc4)n3)c(-c3ccc(F)cc3)nc2c1	80	0.066	<50		80	<50		80	<50		80	<50
COC(=O)Nc1nccc(-c2c(-c3ccc(F)cc3)nc3cc(CN(C)C)ccn23)n1	80	0.45	80		80	80		<50	<50		80	80
CCCNc1nccc(-c2c(-c3ccc(F)cc3)nc3cc(CN(C)C)ccn23)n1			80			80			80			80
CN(C)Cc1ccn2c(-c3ccnc(NCc4ccccc4F)n3)c(-c3ccc(F)cc3)nc2c1	80	0.087			<50			80			80	
